Reference: ChEMBL document CHEMBL3046353, “Synthesis and fungicidal activity of some 5-membered heterocyclic derivatives containing benzimidazoles” (1993)
Activity calls are given as the source filed them. The calls are words filed in the database; no cut-off is given here.

How the values were obtained:
Sagittaria latifolia [1] = assay: Herbicidal activity against Sagittaria latifolia (broadleaf arrowhead) under paddy conditions; type: functional, organism-based
Sagittaria latifolia [2] = assay: Pre-emergence herbicidal activity against Sagittaria latifolia (broadleaf arrowhead); type: functional, organism-based
Sagittaria latifolia [3] = assay: Post-emergence herbicidal activity against Sagittaria latifolia (broadleaf arrowhead); type: functional, organism-based
Schoenoplectus acutus [4] = assay: Herbicidal activity against Schoenoplectus acutus (hardstem bulrush) under paddy conditions; type: functional, organism-based
Schoenoplectus acutus [5] = assay: Post-emergence herbicidal activity against Schoenoplectus acutus (hardstem bulrush); type: functional, organism-based
Schoenoplectus acutus [6] = assay: Pre-emergence herbicidal activity against Schoenoplectus acutus (hardstem bulrush); type: functional, organism-based
Echinochloa crus-galli [7] = assay: Herbicidal activity against Echinochloa crus-galli (barnyard grass) under paddy conditions; type: functional, organism-based
Echinochloa crus-galli [8] = assay: Post-emergence herbicidal activity against Echinochloa crus-galli (barnyard grass); type: functional, organism-based
Oryza sativa [9] = assay: Herbicidal activity against Oryza sativa (rice) under paddy conditions; type: functional, organism-based
Echinochloa crus-galli [10] = assay: Pre-emergence herbicidal activity against Echinochloa crus-galli (barnyard grass); type: functional, organism-based
Oryza sativa [11] = assay: Pre-emergence herbicidal activity against Oryza sativa (rice); type: functional, organism-based
Abutilon theophrasti [12] = assay: Post-emergence herbicidal activity against Abutilon theophrasti (velvetleaf); type: functional, organism-based
Oryza sativa [13] = assay: Post-emergence herbicidal activity against Oryza sativa (rice); type: functional, organism-based
Abutilon theophrasti [14] = assay: Pre-emergence herbicidal activity against Abutilon theophrasti (velvetleaf); type: functional, organism-based
Convolvulaceae [15] = assay: Herbicidal activity against Convolvulaceae (morning glory family) under paddy conditions; type: functional, organism-based
Convolvulaceae [16] = assay: Post-emergence herbicidal activity against Convolvulaceae (morning glory family); type: functional, organism-based
Avena sativa [17] = assay: Herbicidal activity against Avena sativa under paddy conditions; type: functional, organism-based
Convolvulaceae [18] = assay: Pre-emergence herbicidal activity against Convolvulaceae (morning glory family); type: functional, organism-based
Avena sativa [19] = assay: Pre-emergence herbicidal activity against Avena sativa; type: functional, organism-based
Avena sativa [20] = assay: Post-emergence herbicidal activity against Avena sativa; type: functional, organism-based
Spodoptera litura = assay: Insecticidal activity against Spodoptera litura; type: functional, organism-based
Tetranychus cinnabarinus = assay: Insecticidal activity against Tetranychus cinnabarinus (carmine spider mite); type: functional, organism-based
Culex pipiens pallens = assay: Insecticidal activity against Culex pipiens pallens (mosquito) at 3 to 5 ppm; type: functional, organism-based
Musca domestica = assay: Insecticidal activity against Musca domestica (house fly); type: functional, organism-based
Rhizoctonia solani = assay: Fungicidal activity against Rhizoctonia solani at 500 ppm after 7 days by poisoned food technique; type: functional; conditions: 168 h, read-out: GI
Summary of the method: (§1)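 Cultures kept on potato dextrose agar. Each compound, dissolved in acetone, was added to potato dextrose agar at a final 500 ppm (w/v) (poisoned food technique). A disc cut from the periphery of a seven-day-old culture was inoculated onto each set. Control sets held potato dextrose agar only. The read-out is percentage inhibition of fungal growth relative to control.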

Helminthosporium = assay: Fungicidal activity against Helminthosporium oryzae at 500 ppm after 7 days by poisoned food technique; type: functional; conditions: 168 h, read-out: GI; summary of the method: as §1

Compound | Activity (Sagittaria latifolia [1]) | Activity (Sagittaria latifolia [2]) | Activity (Sagittaria latifolia [3]) | Activity (Schoenoplectus acutus [4]) | Activity (Schoenoplectus acutus [5]) | Activity (Schoenoplectus acutus [6]) | Activity (Echinochloa crus-galli [7]) | Activity (Echinochloa crus-galli [8]) | Activity (Oryza sativa [9]) | Activity (Echinochloa crus-galli [10]) | Activity (Oryza sativa [11]) | Activity (Abutilon theophrasti [12]) | Activity (Oryza sativa [13]) | Activity (Abutilon theophrasti [14]) | Activity (Convolvulaceae [15]) | Activity (Convolvulaceae [16]) | Activity (Avena sativa [17]) | Activity (Convolvulaceae [18]) | Activity (Avena sativa [19]) | Activity (Avena sativa [20]) | also measured
Clc1ccccc1-c1nnc(SCc2nc3ccccc3[nH]2)s1 | inactive | inactive | inactive | inactive | inactive | inactive | inactive | inactive | inactive | inactive | inactive | inactive | inactive | inactive | inactive | inactive | inactive | inactive | inactive | inactive | Activity (Spodoptera litura): inactive; Activity (Tetranychus cinnabarinus): inactive; Activity (Culex pipiens pallens): Active; Activity (Musca domestica): inactive; inhibition of growth at 500 ppm (Rhizoctonia solani): 49.8%; inhibition of growth at 500 ppm (Helminthosporium): 68.2%
Clc1ccccc1-c1nnc(SCc2nc3ccccc3[nH]2)o1 | inactive | inactive | inactive | inactive | inactive | inactive | inactive | inactive | inactive | inactive | inactive | inactive | inactive | inactive | inactive | inactive | inactive | inactive | inactive | inactive | Activity (Spodoptera litura): inactive; Activity (Tetranychus cinnabarinus): inactive; Activity (Culex pipiens pallens): Active; Activity (Musca domestica): inactive; inhibition of growth at 500 ppm (Rhizoctonia solani): 56.2%; inhibition of growth at 500 ppm (Helminthosporium): 75%
Cc1ccc2[nH]c(CSc3nc4ccccc4[nH]3)nc2c1 | inactive | inactive | inactive | inactive | inactive | inactive | inactive | inactive | inactive | inactive | inactive | inactive | inactive | inactive | inactive | inactive | inactive | inactive | inactive | inactive | Activity (Spodoptera litura): inactive; Activity (Tetranychus cinnabarinus): inactive; Activity (Culex pipiens pallens): Active; Activity (Musca domestica): inactive; inhibition of growth at 500 ppm (Rhizoctonia solani): 61.3%; inhibition of growth at 500 ppm (Helminthosporium): 81.3%
Nn1c(SCc2nc3ccccc3[nH]2)nnc1-c1ccccc1 | inactive | inactive | inactive | inactive | inactive | inactive | inactive | inactive | inactive | inactive | inactive | inactive | inactive | inactive | inactive | inactive | inactive | inactive | inactive | inactive | Activity (Spodoptera litura): inactive; Activity (Tetranychus cinnabarinus): inactive; Activity (Culex pipiens pallens): Active; Activity (Musca domestica): inactive; inhibition of growth at 500 ppm (Rhizoctonia solani): 74.5%; inhibition of growth at 500 ppm (Helminthosporium): 92.5%
Clc1cccc(-c2nnc(SCc3nc4ccccc4[nH]3)s2)c1 | inactive | inactive | inactive | inactive | inactive | inactive | inactive | inactive | inactive | inactive | inactive | inactive | inactive | inactive | inactive | inactive | inactive | inactive | inactive | inactive | Activity (Spodoptera litura): inactive; Activity (Tetranychus cinnabarinus): inactive; Activity (Culex pipiens pallens): Active; Activity (Musca domestica): inactive; inhibition of growth at 500 ppm (Rhizoctonia solani): 89.5%; inhibition of growth at 500 ppm (Helminthosporium): 91.2%
c1ccc2[nH]c(CSc3nnc(-c4ccncc4)o3)nc2c1 | inactive | inactive | inactive | inactive | inactive | inactive | inactive | inactive | inactive | inactive | inactive | inactive | inactive | inactive | inactive | inactive | inactive | inactive | inactive | inactive | Activity (Spodoptera litura): inactive; Activity (Tetranychus cinnabarinus): inactive; Activity (Culex pipiens pallens): Active; Activity (Musca domestica): inactive; inhibition of growth at 500 ppm (Rhizoctonia solani): 32%; inhibition of growth at 500 ppm (Helminthosporium): 49.8%
Nn1c(SCc2nc3ccccc3[nH]2)nnc1-c1ccc(Cl)cc1 | inactive | inactive | inactive | inactive | inactive | inactive | inactive | inactive | inactive | inactive | inactive | inactive | inactive | inactive | inactive | inactive | inactive | inactive | inactive | inactive | Activity (Spodoptera litura): inactive; Activity (Tetranychus cinnabarinus): inactive; Activity (Culex pipiens pallens): Active; Activity (Musca domestica): inactive; inhibition of growth at 500 ppm (Rhizoctonia solani): 20%; inhibition of growth at 500 ppm (Helminthosporium): 45.3%
